Measured values taken from article PMC4203516 (Autophagy, 2014).
“And” between values parts separate entries of the source, which are not always exact repeats. Equal values may be shown once. “Also recorded” adds a separate entry of the source.

Legend:
[1] = Phase I dose escalation: adverse events and dose-limiting toxicities; format: in vivo, human
Method in brief: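 Open-label, single-institution 3 + 3 escalation. IV temsirolimus 25 mg weekly was infused over 30 min after IV diphenhydramine 25–50 mg premedication. A 1-wk temsirolimus-alone run-in preceded daily oral HCQ (200, 400, 800, 1200 mg), split ≥6 h apart above 200 mg. Cycles lasted 4 wk. The DLT window was the first 6 wk, later 5 wk. Toxicity-evaluable patients took ≥1 HCQ dose. Blood counts were weekly, then every 2 wk.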

advanced solid tumors = experiment: RECIST 1.0 response, phase I dose escalation; format: in vivo, human
Method in brief: (§1)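 Patients received IV temsirolimus 25 mg weekly, with a 1-wk single-agent run-in, then daily oral HCQ, treated until progression. Patients were evaluable for response after completing ≥2 wk of concurrent HCQ and temsirolimus. Progression was defined as >20% increase in measurable disease or appearance of a new lesion. Non-evaluable patients were replaced.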

advanced melanoma [2] = experiment: RECIST 1.0 response and progression-free survival, melanoma patients; format: in vivo, human
Method in brief: as §1

[3] = HCQ whole blood population pharmacokinetics; format: in vivo, human
[4] = tested on: autophagic vacuoles in peripheral blood mononuclear cells (PBMC); experiment: Autophagic vacuole; format: in vivo, human; settings: 1 wk, 24 h or 4 h after first TEM infusion, data pooled
[5] = tested on: cutaneous melanoma metastases; experiment: Autophagic vacuole accumulation in serial tumor biopsies by electron microscopy; format: in vivo, human; settings: after 4 h of treatment with TEM, one melanoma patient
Method in brief: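 Cutaneous melanoma metastases sampled serially by punch biopsy from patients on IV temsirolimus 25 mg weekly plus oral HCQ 1200 mg/d. Tumour was dissected on ice and fixed immediately in EM fixative (2% glutaraldehyde, as used for PBMC) before electron microscopy for autophagic vacuoles.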

advanced melanoma [6] = settings: temsirolimus alone, of 33 patients; cited from earlier work
[7] = Total, all HCQ doses + TEM 25 mg weekly, N=39
[8] = daily HCQ 200 mg + TEM 25 mg weekly, N=11
[9] = daily HCQ 400 mg + TEM 25 mg weekly, N=3
[10] = daily HCQ 800 mg + TEM 25 mg weekly, N=9
[11] = daily HCQ 1200 mg + TEM 25 mg weekly, N=16
[12] = Phase I dose escalation, HCQ dose cohort 200 + TEM, N=6 evaluable
[13] = Phase I dose escalation, HCQ dose cohort 400 + TEM, N=3
[14] = Phase I dose escalation, HCQ dose cohort 800 + TEM, N=9
[15] = Phase I dose escalation, HCQ dose cohort 1200 + TEM, N=3
[16] = Phase I dose escalation, Total, N=21 evaluable
[17] = dose escalation, of 19 patients
[18] = Melanoma patients, HCQ dose cohort 200–800 + TEM, N=6
[19] = Melanoma patients, HCQ dose cohort 1200 + TEM, N=13
[20] = melanoma expansion, of 12 patients, HCQ 1200 mg/d + TEM
[21] = population PK, 1000 bootstrap runs
[22] = population PK, whole blood, 34 patients, oral HCQ

SMILES: CCN(CCO)CCCC(C)Nc1ccnc2cc(Cl)ccc12 (stereo not drawn) [HCQ, hydroxychloroquine]
- Anal fissure G1–2, % [1, 7]: 5%
- Anal fissure G1–2, patients [1, 7]: 2
- Anemia G1–2, patients [1, 7]: 4
- Anemia G3–4, patients [1, 7]: 4
- Anorexia G1–2, % [1, 7]: 41%
- Anorexia G1–2, patients [1, 7]: 16
- Anorexia G3–4, % [1, 7]: 8%
- Anorexia G3–4, patients [1, 7]: 3
- Constipation G1–2, % [1, 7]: 13%
- Constipation G1–2, patients [1, 7]: 5
- Diarrhea G1–2, patients [1, 7]: 7
- Dizziness G1–2, % [1, 7]: 5%
- Dizziness G1–2, patients [1, 7]: 2
- Dysguesia G1–2, patients [1, 7]: 2
- Dysguesia G3–4, patients [1, 7]: 1
- Elevated creatinine G1–2, patients [1, 7]: 2
- Elevated creatinine G3–4, patients [1, 7]: 1
- Fatigue G1–2, patients [1, 7]: 19
- Fatigue G3–4, patients [1, 7]: 3
- Lymphopenia G1–2, % [1, 7]: 31%
- Lymphopenia G3–4, % [1, 7]: 3%
- Lymphopenia G3–4, patients [1, 7]: 1
- Nausea G1–2, patients [1, 7]: 13
- Nausea G3–4, % [1, 7]: 15%
- Nausea G3–4, patients [1, 7]: 6
- Neutropenia G1–2, % [1, 7]: 3%
- Neutropenia G1–2, patients [1, 7]: 1
- Poor wound healing G1–2, patients [1, 7]: 2
- Rash G1–2, patients [1, 7]: 15
- Stomatitis G1–2, patients [1, 7]: 16
- Thrombocytopenia G1–2, % [1, 7]: 21%
- Thrombocytopenia G1–2, patients [1, 7]: 8
- Thrombocytopenia G3–4, % [1, 7]: 3%
- Thrombocytopenia G3–4, patients [1, 7]: 1
- Vitiligo G1–2, % [1, 7]: 5%
- Vitiligo G1–2, patients [1, 7]: 2
- Weight loss G1–2, % [1, 7]: 18%
- Weight loss G1–2, patients [1, 7]: 7
- Anemia G1–2, % [1, 8]: 9%
- Anemia G1–2, patients [1, 8]: 1
- Anemia G3–4, % [1, 8]: 9%
- Anemia G3–4, patients [1, 8]: 1
- Anorexia G1–2, % [1, 8]: 36%
- Anorexia G1–2, patients [1, 8]: 4
- Diarrhea G1–2, patients [1, 8]: 3
- Fatigue G1–2, patients [1, 8]: 5
- Lymphopenia G1–2, % [1, 8]: 45%
- Lymphopenia G1–2, patients [1, 8]: 5
- Nausea G1–2, patients [1, 8]: 4
- Nausea G3–4, patients [1, 8]: 1
- Neutropenia G1–2, patients [1, 8]: 1
- Rash G1–2, patients [1, 8]: 3
- Stomatitis G1–2, patients [1, 8]: 4
- Thrombocytopenia G1–2, % [1, 8]: 36%
- Thrombocytopenia G1–2, patients [1, 8]: 4
- Thrombocytopenia G3–4, % [1, 8]: 9%
- Thrombocytopenia G3–4, patients [1, 8]: 1
- Weight loss G1–2, % [1, 8]: 18%
- Weight loss G1–2, patients [1, 8]: 2
- Anemia G1–2, % [1, 9]: 33%
- Anemia G1–2, patients [1, 9]: 1
- Anemia G3–4, % [1, 9]: 33%
- Anemia G3–4, patients [1, 9]: 1
- Anorexia G1–2, % [1, 9]: 33%
- Anorexia G1–2, patients [1, 9]: 1
- Diarrhea G1–2, % [1, 9]: 33%
- Diarrhea G1–2, patients [1, 9]: 1
- Fatigue G1–2, % [1, 9]: 67%
- Fatigue G1–2, patients [1, 9]: 2
- Lymphopenia G1–2, % [1, 9]: 33%
- Lymphopenia G1–2, patients [1, 9]: 1
- Rash G1–2, patients [1, 9]: 1
- Stomatitis G1–2, patients [1, 9]: 1
- Weight loss G1–2, % [1, 9]: 67%
- Weight loss G1–2, patients [1, 9]: 2
- Anal fissure G1–2, % [1, 10]: 11%
- Anal fissure G1–2, patients [1, 10]: 1
- Anemia G1–2, % [1, 10]: 22%
- Anemia G1–2, patients [1, 10]: 2
- Anemia G3–4, patients [1, 10]: 1
- Anorexia G1–2, % [1, 10]: 56%
- Anorexia G1–2, patients [1, 10]: 5
- Anorexia G3–4, % [1, 10]: 11%
- Anorexia G3–4, patients [1, 10]: 1
- Constipation G1–2, % [1, 10]: 11%
- Constipation G1–2, patients [1, 10]: 1
- Diarrhea G1–2, % [1, 10]: 11%
- Diarrhea G1–2, patients [1, 10]: 1
- Fatigue G1–2, patients [1, 10]: 2
- Fatigue G3–4, patients [1, 10]: 2
- Lymphopenia G1–2, % [1, 10]: 33%
- Lymphopenia G1–2, patients [1, 10]: 3
- Nausea G1–2, patients [1, 10]: 4
- Nausea G3–4, patients [1, 10]: 1
- Rash G1–2, patients [1, 10]: 2
- Stomatitis G1–2, patients [1, 10]: 4
- Thrombocytopenia G1–2, % [1, 10]: 22%
- Thrombocytopenia G1–2, patients [1, 10]: 2
- Weight loss G1–2, patients [1, 10]: 1
- Anal fissure G1–2, % [1, 11]: 6%
- Anal fissure G1–2, patients [1, 11]: 1
- Anemia G3–4, % [1, 11]: 6%
- Anemia G3–4, patients [1, 11]: 1
- Anorexia G1–2, % [1, 11]: 38%
- Anorexia G1–2, patients [1, 11]: 6
- Anorexia G3–4, % [1, 11]: 13%
- Anorexia G3–4, patients [1, 11]: 2
- Constipation G1–2, patients [1, 11]: 4
- Diarrhea G1–2, % [1, 11]: 13%
- Diarrhea G1–2, patients [1, 11]: 2
- Dizziness G1–2, % [1, 11]: 13%
- Dizziness G1–2, patients [1, 11]: 2
- Dysguesia G1–2, patients [1, 11]: 2
- Dysguesia G3–4, patients [1, 11]: 1
- Elevated creatinine G1–2, patients [1, 11]: 2
- Elevated creatinine G3–4, patients [1, 11]: 1
- Fatigue G1–2, patients [1, 11]: 10
- Fatigue G3–4, patients [1, 11]: 1
- Lymphopenia G1–2, % [1, 11]: 38%
- Lymphopenia G1–2, patients [1, 11]: 6
- Lymphopenia G3–4, % [1, 11]: 6%
- Lymphopenia G3–4, patients [1, 11]: 1
- Nausea G1–2, patients [1, 11]: 5
- Nausea G3–4, % [1, 11]: 25%
- Nausea G3–4, patients [1, 11]: 4
- Poor wound healing G1–2, patients [1, 11]: 2
- Rash G1–2, patients [1, 11]: 9
- Stomatitis G1–2, patients [1, 11]: 7
- Thrombocytopenia G1–2, % [1, 11]: 13%
- Thrombocytopenia G1–2, patients [1, 11]: 2
- Vitiligo G1–2, patients [1, 11]: 2
- Weight loss G1–2, % [1, 11]: 13%
- Weight loss G1–2, patients [1, 11]: 2
- Grade 3 pulmonary tumor abscess ([1]; head and neck cancer patient with history of aspiration, cycle 3): One patient
- Recommended phase II dose of HCQ ([1]; in combination with TEM 25 mg weekly): 600 mg twice daily
- Maximum tolerated dose (MTD) of HCQ ([1]; in combination with TEM 25 mg weekly, up to 1200 mg/d): not reached; also recorded: not defined
- Grade 4 cholangitis and sepsis during tumor regression ([1]; melanoma patient with large gall bladder metastases, cohort not stated): One patient
- PD (progressive disease), patients (advanced solid tumors; [12]): 2
- PR (partial response), patients (advanced solid tumors; [12]): 0
- PD (progressive disease), patients (advanced solid tumors; [13]): 0
- PR (partial response), patients (advanced solid tumors; [13]): 0
- PD (progressive disease), patients (advanced solid tumors; [14]): 4
- PR (partial response), patients (advanced solid tumors; [14]): 0
- PD (progressive disease), patients (advanced solid tumors; [15]): 1
- PR (partial response), patients (advanced solid tumors; [15]): 0
- PD (progressive disease), % (advanced solid tumors; [16]): 33%
- PD (progressive disease), patients (advanced solid tumors; [16]): 7
- PR (partial response), % (advanced solid tumors; [16]): 0 (0%)
- PR (partial response), patients (advanced solid tumors; [16]): 0 (0%)
- Partial responses by RECIST 1.0, whole study (advanced solid tumors; all cohorts): No partial responses
- Patients with some degree of tumor shrinkage (waterfall plot) (advanced solid tumors; [17]): 7
- Patients with some degree of tumor shrinkage, % (advanced solid tumors; [17]): 37%
- PD (progressive disease), patients (advanced melanoma [2]; [18]): 1
- PR (partial response), patients (advanced melanoma [2]; [18]): 0
- PD (progressive disease), patients (advanced melanoma [2]; [19]): 4
- PR (partial response), patients (advanced melanoma [2]; [19]): 0
- PD (progressive disease), % (advanced melanoma [2]; Melanoma patients, Total, N=19): 26%
- PD (progressive disease), patients (advanced melanoma [2]; Melanoma patients, Total, N=19): 5
- PR (partial response), patients (advanced melanoma [2]; Melanoma patients, Total, N=19): 0
- Median progression-free survival (advanced melanoma [2]; evaluable melanoma patients, HCQ 1200 mg/d + TEM, 95%CI 2–6 mo): 3.5 mo
- Patients with some degree of tumor shrinkage (waterfall plot) (advanced melanoma [2]; [20]): 6
- Patients with some degree of tumor shrinkage, % (advanced melanoma [2]; [20]): 50%
- Vd/F ([3]; human, whole blood, po): 865 L
- Cl/F, apparent oral clearance, bootstrap estimate [3, 21]: 15.953 L/h
- Ka, absorption rate constant, bootstrap estimate [3, 21]: 0.758 h
- Q, intercompartmental clearance, bootstrap estimate [3, 21]: 26.421 L/h
- Tlag, absorption lag time, bootstrap estimate [3, 21]: 0.564 h
- V2/F, apparent peripheral volume of distribution, bootstrap estimate [3, 21]: 3285.0246 L
- V/F, apparent central volume of distribution, bootstrap estimate [3, 21]: 496.0499 L
- Cl/F, apparent oral clearance, model estimate [3, 22]: 17.517 L/h
- Ka, absorption rate constant, model estimate [3, 22]: 0.649 h
- Q, intercompartmental clearance, model estimate [3, 22]: 26.067 L/h
- Tlag, absorption lag time, model estimate [3, 22]: 0.399 h
- V2/F, apparent peripheral volume of distribution, model estimate [3, 22]: 3236.73 L
- Time to steady-state of HCQ blood concentrations, average ([3]; simulated from final PK model for individual patients): 350 h and 360 h
- Blood HCQ AUC, Cmax, Cmin and Cavg relationship to dose ([3]; simulated steady-state, 200–1200 mg/d): proportional to daily HCQ dose

SMILES: CO[C@H]1C[C@@H]2CC[C@@H](C)[C@@](O)(O2)C(=O)C(=O)N2CCCC[C@H]2C(=O)O[C@H]([C@H](C)C[C@@H]2CC[C@@H](OC(=O)C(C)(CO)CO)[C@H](OC)C2)CC(=O)[C@H](C)/C=C(\C)[C@@H](O)[C@@H](OC)C(=O)[C@H](C)C[C@H](C)/C=C/C=C/C=C/1C [TEM, temsirolimus]
- AV/cell in PBMC after TEM treatment alone [4]: no significant increase in AV
- AV in tumor tissue compared with baseline [5]: no accumulation of AV
- Patients with partial response (advanced melanoma [6]): 1
- Patients with stable disease (advanced melanoma [6]): 0
